One data set relates to A549. In words: Cytotoxicity against human A549 cells. As to conditions: for EC50: Homo sapiens, A549, read-out: ED50 (the source's name). It counts as functional. A digest of the protocol: (§1)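 Cultured human tumour lines (A-549 lung carcinoma, MCF-7 breast carcinoma, HT-29 colon adenocarcinoma) were tested at the Purdue Cell Culture Laboratory by standard protocols, with adriamycin as positive control.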

The subject of the next data set is MCF7. Nature of the data set: Cytotoxicity against human MCF7 cells. The conditions noted are these: read-out: ED50 (the source's name). It counts as functional. In short, it runs like this: as §1
For a further data set, the system named is HT-29. Nature of the data set: Cytotoxicity against human HT-29 cells. It counts as functional. The conditions noted are these: read-out: ED50 (the source's name). In short, it runs like this: as §1
Data set [1] in a line: Toxicity in brine shrimp. As to conditions: artemia, in vivo. It counts as organism-based.

SMILES strings stand for the structures. In brackets after ≈: the same amount, converted by molar mass.

Regarding `CCCCCCCCCCCC/C=C\CC[C@@H](OC(C)=O)[C@@H](CC[C@H](OC(C)=O)[C@@H]1CC[C@@H](CCCCCCCC2=CC(C)OC2=O)O1)OC(C)=O` (stereo not given in full), the EC50 is 0.359 µg/mL (≈ 0.49 µM) with A549, 24.9 µg/mL (≈ 33.9 µM) in the data set with MCF7 and 0.0667 µg/mL (≈ 0.091 µM) in the data set with HT-29.
The matching figures for `CCCCCCCCCCCC[C@@H](OC(C)=O)[C@H]1CC[C@H]([C@@H](CCCCCC[C@H](CCCCC[C@H](CC2=C[C@H](C)OC2=O)OC(C)=O)OC(C)=O)OC(C)=O)O1`: 0.17 µg/mL (≈ 0.214 µM), 90.4 µg/mL (≈ 114 µM) and 14.9 µg/mL (≈ 18.7 µM).
For `CCCCCCCCCCCC/C=C\CC[C@@H](OC(C)=O)[C@@H](CC[C@H](OC(C)=O)[C@@H]1CC[C@@H](CCCCCC(CC2=CC(C)OC2=O)OC(C)=O)O1)OC(C)=O` (stereo not given in full) the same measures were 0.96 µg/mL (≈ 1.21 µM), 5.97 µg/mL (≈ 7.55 µM) and 1.6 µg/mL (≈ 2.02 µM).
With `CCCCCCCCCCCC[C@H](O)[C@@H]1CC[C@@H]([C@@H](O)CCCCCCC(O)CCCCC[C@@H](O)CC2=C[C@H](C)OC2=O)O1` (stereo not given in full) [ANNOMONTACIN], the LC50 in data set [1] came to 12.5 µg/mL (≈ 20 µM).
In turn, `COc1cccc2c1C(=O)c1c(O)c3c(c(O)c1C2=O)C[C@@](O)(C(=O)CO)C[C@@H]3O[C@H]1C[C@H](N)[C@H](O)[C@H](C)O1` [DOXORUBICIN] returned an LC50 in data set [1] of 8 µg/mL (≈ 14.7 µM). Besides, in the data set with A549, the ED50 is given as 2.37 ×10⁻⁴ ug/ml. The EC50 in the data set on MCF7 came to 0.0108 µg/mL (≈ 0.0199 µM); in the data set with HT-29 it was 0.00483 µg/mL (≈ 0.00889 µM).
In turn, `CCCCCCCCCCCCCCC(O)C(O)CC[C@H](O)[C@H]1CC[C@H](CCCCC[C@@H](O)CC2=C[C@H](C)OC2=O)O1` (stereo not given in full) [GIGANTETRONENIN] displayed a median lethal concentration (LC50) in data set [1] of 9.4 µg/mL (≈ 15.7 µM). In addition, the EC50 with A549 turned out to be 0.00471 µg/mL (≈ 0.00789 µM).
In turn, `CCCCCCCCCCCC/C=C\CC[C@@H](O)[C@H](O)CC[C@H](O)[C@@H]1CC[C@@H](CCCCCCCC2=C[C@H](C)OC2=O)O1` [GIGANTRIONENIN] had an LC50 in data set [1] of 13.9 µg/mL (≈ 22.9 µM). The EC50 is 0.00394 µg/mL (≈ 0.00649 µM) with A549, 8.06 µg/mL (≈ 13.3 µM) with MCF7 and 0.00292 µg/mL (≈ 0.00481 µM) with HT-29.

The record behind these values is ChEMBL document CHEMBL1150058, “Gigantetronenin and gigantrionenin: novel cytotoxic acetogenins from Goniothalamus giganteus” (J Nat Prod, 1992).
